We go through 6 molecules from ChEMBL document CHEMBL5390224, “Design, synthesis, and biological evaluation of a novel series of 1,2,4-oxadiazole inhibitors of SLACK potassium channels: Identification of in vitro tool VU0935685” (Bioorg Med Chem, 2023).

Active and inactive are the calls of the source. The rule behind the calls is not given here.

For series [1], the system named is HEK293. The series is described as follows: Activation of wild-type human SLACK expressed in HEK293 cells assessed as efficacy at 30 uM by thallium flux assay relative to control. The class given is cell-based.
Series [2] in a line: Activation of wild-type human SLACK expressed in HEK293 cells by thallium flux assay. The series is classed as cell-based. Summed up: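 Stable monoclonal HEK293 line with WT SLACK, dye-loaded 1 h at room temperature (Thallo-AM, probenecid, masking dye, Pluronic), pH 7.3 buffer. Compound added 120 s before Tl2SO4 stimulus (2.5 mM), kinetic fluorescence imaging 120 s. Concentrations 1.5 nM–30 μM, half-log steps, ≥3 replicate wells per series.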

Series [3] has as its target T1, Potassium channel subfamily T member 2 (Homo sapiens) (UniProt Q6UVM3).
T1 sequence (whole entry): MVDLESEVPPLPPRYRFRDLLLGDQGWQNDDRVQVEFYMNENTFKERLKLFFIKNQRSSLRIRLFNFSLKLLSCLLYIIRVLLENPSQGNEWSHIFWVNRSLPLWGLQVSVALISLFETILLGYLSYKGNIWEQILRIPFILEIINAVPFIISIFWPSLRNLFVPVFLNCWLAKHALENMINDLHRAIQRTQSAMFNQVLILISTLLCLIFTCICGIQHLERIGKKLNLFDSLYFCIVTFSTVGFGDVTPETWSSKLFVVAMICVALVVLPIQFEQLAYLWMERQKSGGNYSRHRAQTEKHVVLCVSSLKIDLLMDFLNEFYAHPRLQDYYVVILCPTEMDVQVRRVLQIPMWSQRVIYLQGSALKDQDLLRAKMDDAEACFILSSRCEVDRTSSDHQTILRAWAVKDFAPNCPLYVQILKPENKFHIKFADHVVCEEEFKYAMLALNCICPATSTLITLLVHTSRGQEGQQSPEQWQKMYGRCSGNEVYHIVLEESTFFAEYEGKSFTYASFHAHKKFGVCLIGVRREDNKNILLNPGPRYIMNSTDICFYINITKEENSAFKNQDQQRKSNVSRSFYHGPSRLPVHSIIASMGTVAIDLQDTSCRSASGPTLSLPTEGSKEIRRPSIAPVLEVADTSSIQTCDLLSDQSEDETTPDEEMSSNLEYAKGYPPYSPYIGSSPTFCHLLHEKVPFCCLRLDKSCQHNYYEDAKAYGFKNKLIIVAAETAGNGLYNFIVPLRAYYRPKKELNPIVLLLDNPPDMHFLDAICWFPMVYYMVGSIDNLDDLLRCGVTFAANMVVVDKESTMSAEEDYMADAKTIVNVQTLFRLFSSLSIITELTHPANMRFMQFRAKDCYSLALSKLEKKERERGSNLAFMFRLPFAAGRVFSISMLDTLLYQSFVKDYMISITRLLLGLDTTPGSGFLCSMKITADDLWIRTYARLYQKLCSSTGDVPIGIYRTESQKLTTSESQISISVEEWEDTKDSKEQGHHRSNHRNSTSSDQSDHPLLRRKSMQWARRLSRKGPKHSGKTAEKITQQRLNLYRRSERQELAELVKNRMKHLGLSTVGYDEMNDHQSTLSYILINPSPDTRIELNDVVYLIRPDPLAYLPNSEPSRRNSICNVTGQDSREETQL
The series is described as follows: Inhibition of SLICK (unknown origin) expressed in HEK293 cells assessed as efficacy at 30 uM by thallium flux assay relative to control. The series is classed as cell-based.

The target in series [4] is T2, Potassium channel subfamily T member 2 (Homo sapiens, UniProt Q6UVM3).
T2 sequence (Q6UVM3 whole entry): T1 sequence (whole entry)
The series is described as follows: Inhibition of SLICK (unknown origin) expressed in HEK293 cells by thallium flux assay. The class given is cell-based.

The nature of series [5]: Plasma protein binding in mouse assessed as unbound fraction by equilibrium dialysis method. The class given is ADME, cell-free. Put shortly:
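Equilibrium dialysis, 12–14 K MWCO cellulose membrane: plasma spiked to 5 μM final versus 25 mM phosphate buffer pH 7.4, 6 h at 37 °C, shaking 200 rpm. Both sides matrix-matched, acetonitrile extraction with internal standard, LC/MS/MS quantitation. Triplicate.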

Series [6] deals with HEK293. Description: Inhibition of wild-type human SLACK expressed in HEK293 cells assessed as efficacy at 30 uM by thallium flux assay relative to control. The class given is cell-based. Summed up:
(§1)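 Stable monoclonal HEK293 lines (WT or A934T SLACK) plated 20,000 cells/well; loaded 1 h at room temperature with Thallo-AM dye, 1.25 mM probenecid, masking dye, 0.3% Pluronic F-127 in buffer with 2.7 mM RbCl, pH 7.3. Compound preincubated 120 s, then Tl2SO4 stimulus (2.5 mM); fluorescence read 120 s. Concentration–response 1.5 nM–30 μM in half-log steps, ≥3 replicate wells.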

The next series deals with CHO. The series is described as follows: Inhibition of wild-type human SLACK expressed in CHO cells assessed as efficacy at 30 uM by whole cell voltage clamp electrophysiology assay. The class given is cell-based. The conditions noted are these: Cricetulus griseus.
Series [7] has as its target Calcium-activated potassium channel subunit alpha-1 (Homo sapiens) (UniProt Q12791). Description: Inhibition of Maxi-K (unknown origin) expressed in HEK293 cells assessed as efficacy at 30 uM by thallium flux assay relative to control. The class given is cell-based.
Series [8] relates to HEK293. The series is described as follows: Inhibition of human SLACK A934T mutant expressed in HEK293 cells assessed as efficacy at 30 uM by thallium flux assay relative to control. The class given is cell-based. Summed up:
as §1

The target in series [9] is Calcium-activated potassium channel subunit alpha-1 (Homo sapiens) (UniProt Q12791). Description: Inhibition of Maxi-K (unknown origin) expressed in HEK293 cells by thallium flux assay. The series is classed as cell-based.
Calcium-activated potassium channel subunit alpha-1 (Homo sapiens), sequence (Q12791 whole entry): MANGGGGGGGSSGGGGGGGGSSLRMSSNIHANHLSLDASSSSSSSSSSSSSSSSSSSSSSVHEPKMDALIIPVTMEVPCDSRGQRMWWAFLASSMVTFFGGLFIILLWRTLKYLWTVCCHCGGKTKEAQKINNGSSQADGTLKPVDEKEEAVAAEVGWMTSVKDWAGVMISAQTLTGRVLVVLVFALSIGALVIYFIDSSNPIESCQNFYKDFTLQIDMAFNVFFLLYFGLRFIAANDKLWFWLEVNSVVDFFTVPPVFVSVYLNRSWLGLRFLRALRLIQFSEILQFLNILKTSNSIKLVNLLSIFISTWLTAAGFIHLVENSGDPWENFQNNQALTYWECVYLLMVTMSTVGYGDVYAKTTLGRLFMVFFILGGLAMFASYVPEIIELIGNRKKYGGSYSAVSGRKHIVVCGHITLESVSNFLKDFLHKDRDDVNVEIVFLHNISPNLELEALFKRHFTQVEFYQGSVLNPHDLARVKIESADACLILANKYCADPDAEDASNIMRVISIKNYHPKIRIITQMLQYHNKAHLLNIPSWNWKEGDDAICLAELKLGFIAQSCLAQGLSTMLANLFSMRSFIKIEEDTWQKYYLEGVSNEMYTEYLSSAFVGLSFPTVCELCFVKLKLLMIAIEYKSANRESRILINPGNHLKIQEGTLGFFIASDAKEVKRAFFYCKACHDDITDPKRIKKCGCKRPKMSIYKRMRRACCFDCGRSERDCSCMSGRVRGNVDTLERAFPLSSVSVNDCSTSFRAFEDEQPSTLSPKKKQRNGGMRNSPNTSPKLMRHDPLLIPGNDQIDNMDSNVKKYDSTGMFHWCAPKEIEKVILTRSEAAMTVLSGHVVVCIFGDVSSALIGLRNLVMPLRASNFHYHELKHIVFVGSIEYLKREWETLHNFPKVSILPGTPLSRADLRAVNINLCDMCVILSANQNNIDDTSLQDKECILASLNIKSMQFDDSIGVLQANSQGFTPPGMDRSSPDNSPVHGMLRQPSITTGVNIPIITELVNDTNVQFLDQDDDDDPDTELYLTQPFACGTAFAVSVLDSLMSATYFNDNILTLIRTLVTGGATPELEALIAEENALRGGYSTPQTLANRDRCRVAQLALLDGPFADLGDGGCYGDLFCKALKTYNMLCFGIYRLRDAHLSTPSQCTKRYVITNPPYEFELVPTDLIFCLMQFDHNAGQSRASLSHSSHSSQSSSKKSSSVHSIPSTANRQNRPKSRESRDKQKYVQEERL
Series [10] is described as follows: Metabolic stability in mouse liver microsomes assessed as compound remaining measured after 10 min in presence of NADPH. The series is classed as ADME, Microsome. Put shortly: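 Mouse liver microsomes (0.5 mg/mL) with compound (5 μM) preincubated 5 min at 37 °C in 100 mM potassium phosphate, pH 7.4. Reaction started with NADPH (1 mM) plus MgCl2 (3 mM). Samples at 0 and 10 min quenched in cold acetonitrile with internal standard; percent remaining by LC/MS/MS.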
On the technique in general: Liver microsomes are vesicles of endoplasmic reticulum, rich in cytochrome P450 enzymes.

Series [11] is described as follows: Inhibition of wild-type human SLACK expressed in CHO cells by whole cell voltage clamp electrophysiology assay. The series is classed as cell-based. The conditions noted are these: Cricetulus griseus. Summed up:
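Automated whole-cell patch clamp at room temperature. External (mM): NaCl 105, KCl 4, MgCl2 1, CaCl2 5, HEPES 10, NMDG-Cl 40, pH 7.4. Internal: NaCl 70, KF 70, KCl 10, EGTA 5, HEPES 5, pH 7.2. Concentrations 0.125–30 μM in half-log steps, ≥3 cells per series.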

Series [12] in a line: Inhibition of human SLACK A934T mutant expressed in HEK293 cells by thallium flux assay. The class given is cell-based. Put shortly: as §1
Series [13] addresses Voltage-gated inwardly rectifying potassium channel KCNH2 (Homo sapiens, UniProt Q12809). The series is described as follows: Inhibition of human ERG expressed in HEK293 cells at 10 uM by thallium flux assay. The conditions noted are these: hek293, 10 µM. The class given is toxicity, cell-based.
The nature of series [14]: Apparent permeability in MDCK-MDR1 cells by bidirectional permeability assay. The conditions noted are these: dog. The series is classed as ADME, cell-based, Canis lupus familiaris.
Series [15] in a line: Efflux ratio of permeability in MDCK-MDR1 cells assessed as P-glycoprotein mediated efflux. The class given is ADME, cell-based, Canis lupus familiaris. The following applies: dog.

Voltage-gated inwardly rectifying potassium channel KCNH2, sequence (Q12809 whole entry): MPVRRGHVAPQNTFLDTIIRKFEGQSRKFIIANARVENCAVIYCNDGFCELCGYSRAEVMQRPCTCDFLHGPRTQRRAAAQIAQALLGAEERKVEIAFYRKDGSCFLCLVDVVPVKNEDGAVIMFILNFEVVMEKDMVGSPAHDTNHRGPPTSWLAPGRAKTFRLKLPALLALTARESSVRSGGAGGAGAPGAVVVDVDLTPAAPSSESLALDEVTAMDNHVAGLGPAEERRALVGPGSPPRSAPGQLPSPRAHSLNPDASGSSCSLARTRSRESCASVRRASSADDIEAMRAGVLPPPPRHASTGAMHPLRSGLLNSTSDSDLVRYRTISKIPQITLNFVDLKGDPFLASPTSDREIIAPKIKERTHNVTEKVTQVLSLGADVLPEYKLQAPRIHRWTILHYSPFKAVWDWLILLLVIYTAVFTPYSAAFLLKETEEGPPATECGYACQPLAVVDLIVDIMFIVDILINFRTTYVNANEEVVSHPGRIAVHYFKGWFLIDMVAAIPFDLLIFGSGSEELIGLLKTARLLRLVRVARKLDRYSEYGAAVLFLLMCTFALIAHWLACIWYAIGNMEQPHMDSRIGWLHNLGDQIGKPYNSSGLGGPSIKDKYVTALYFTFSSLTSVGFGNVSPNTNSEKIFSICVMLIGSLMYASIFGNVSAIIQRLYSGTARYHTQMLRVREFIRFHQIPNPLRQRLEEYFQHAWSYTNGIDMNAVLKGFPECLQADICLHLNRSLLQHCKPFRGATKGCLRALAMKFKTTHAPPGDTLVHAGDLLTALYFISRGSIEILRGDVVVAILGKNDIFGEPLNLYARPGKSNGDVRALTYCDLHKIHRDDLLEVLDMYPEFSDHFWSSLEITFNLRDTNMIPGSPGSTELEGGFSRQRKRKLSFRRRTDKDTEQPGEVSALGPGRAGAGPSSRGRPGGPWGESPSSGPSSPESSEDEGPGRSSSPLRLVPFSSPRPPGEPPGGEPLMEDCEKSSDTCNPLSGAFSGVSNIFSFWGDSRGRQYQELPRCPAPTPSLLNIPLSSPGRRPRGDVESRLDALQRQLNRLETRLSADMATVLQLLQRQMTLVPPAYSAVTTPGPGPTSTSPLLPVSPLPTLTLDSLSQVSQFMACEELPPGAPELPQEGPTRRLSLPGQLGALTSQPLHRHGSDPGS

As usually defined, the EC50 is the concentration at which the effect is half-maximal. As to `Cc1ccccc1S(=O)(=O)N1CC(c2nc(-c3ccsc3)no2)C1`, the Efficacy in the series with HEK293 [1] (filed as activator) was found to be 44%. For the same molecule, a half-maximal effect in series [2] (EC50) was put at 6.1 µM.
In the case of `CCOc1ccccc1S(=O)(=O)N1CC(c2nc(-c3ccc(OC)cc3)no2)C1`, in the series on HEK293 [1], the Efficacy worked out at 21%. In [2], this molecule yielded an EC50 of 7.1 µM.
In general, IC50 refers to the concentration needed to halve the response being measured. Low readings indicate greater potency in that assay, high ones weaker potency in that assay. Regarding `Cc1ccc2cccc(S(=O)(=O)N3CC(c4nc(-c5ccc(F)cc5)no4)C3)c2n1`, the Efficacy in series [3] is 76%; with HEK293 [6], 99%; with CHO, 100%; with HEK293 [8], 72%. In addition, the IC50 in [4] is greater than 10 µM; in series [11] it was 0.32 µM; in series [12] it was 0.67 µM. The Fu in [5] is given as less than 0.01. Further, in series [7], the Efficacy result is “inactive”. In addition, the inhibition entry in series [9] was “inactive”. In addition, the Activity in series [10] is reported as 26%. The “inhibition (INH)” value in [13] is on record as “Not Active”.
Regarding `COc1ccc(S(=O)(=O)N2CC(c3nc(-c4ccsc4)no3)C2)cc1`, the Efficacy with HEK293 [1] (filed as activator) is 51%. In [2], this molecule yielded an EC50 of 3.2 µM.
Regarding `COc1ccccc1S(=O)(=O)N1CC(c2nc(-c3ccsc3)no2)C1`, in the series on HEK293 [1], the Efficacy is 29%. The EC50 in series [2] turned out to be 8.1 µM.
As for `CCOc1ccccc1S(=O)(=O)N1CC(c2nc(-c3ccsc3)no2)C1`, the Efficacy in series [3] is 55%; in the series on HEK293 [6], 102%; in the series with CHO, 100%; in the series with HEK293 [8] it was 72%. The IC50 in series [4] is greater than 10 µM; in series [11], 0.64 µM; in [12] it was 0.82 µM. Besides, in series [5], the Fu worked out at 0.022. Also, the Papp in [14] is recorded as 31.1 10^-6 cm/s. The Efficacy entry in series [7] was “inactive”. Moreover, in series [9], the inhibition entry was “inactive”. The Activity in [10] is reported as less than 10%. Further, the Ratio in series [15] stood at 0.65.
